Laboratory results: ChEMBL document CHEMBL1125157, “Synthesis and biological evaluation of 14-alkoxymorphinans. 3. Extensive study on cyprodime-related compounds” (J Med Chem, 1990)
Activity calls are given as the source filed them. No cut-off for these calls is given here.

Assays:
[1] = target: Mu-type opioid receptor (Mus musculus) (UniProt P42866); test: (§1) Agonist potency against Opioid receptor mu 1 expressed as the ratio of the ED40 concentrations of the normorphine and compound in guinea pig ileum; NA= No agonist activity detected; type: functional, tissue-based
Chain of Mu-type opioid receptor (Mus musculus) (P42866 whole entry): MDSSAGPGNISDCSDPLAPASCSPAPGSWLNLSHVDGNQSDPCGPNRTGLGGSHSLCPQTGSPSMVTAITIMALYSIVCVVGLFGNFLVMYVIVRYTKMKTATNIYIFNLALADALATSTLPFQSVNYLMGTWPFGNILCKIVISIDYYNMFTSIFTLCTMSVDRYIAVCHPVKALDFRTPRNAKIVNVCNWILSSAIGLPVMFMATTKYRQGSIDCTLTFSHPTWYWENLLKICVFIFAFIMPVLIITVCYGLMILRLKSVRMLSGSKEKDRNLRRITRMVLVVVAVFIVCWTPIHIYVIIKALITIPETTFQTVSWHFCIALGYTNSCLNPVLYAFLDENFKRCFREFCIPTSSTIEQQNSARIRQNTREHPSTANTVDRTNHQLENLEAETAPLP
In short: (§2)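 Agonist activity tested on electrically stimulated isolated tissue twitch (mouse vas deferens and guinea pig ileum). ED40 is the concentration giving 40% inhibition of twitch height. Potency is given as the ratio of the ED40 of the reference agonist (normorphine, ethylketocyclazocine or DADLE) to that of the test compound. TS marks a curve too shallow to reach 40% inhibition. NA means no agonist activity was detected.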

[2] = target: Mu-type opioid receptor (Cavia porcellus) (UniProt P97266); test: as §1; type: functional, tissue-based; in short: as §2
Chain of Mu-type opioid receptor (Cavia porcellus) (P97266 whole entry): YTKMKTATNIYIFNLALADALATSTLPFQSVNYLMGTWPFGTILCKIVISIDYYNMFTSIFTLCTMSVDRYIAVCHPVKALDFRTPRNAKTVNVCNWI

[3] = target: Mu-type opioid receptor (Cavia porcellus) (UniProt P97266); test: Agonist potency against Opioid receptor mu 1 expressed as the ratio of the ED40 concentrations of the ethylketocyclazocin and compound in guinea pig ileum; type: functional, tissue-based; in short: as §2
[4] = target: Opioid receptors; mu & kappa (Homo sapiens) (UniProt P41145+P35372); test: Selectivity ratio was determined using the Ke value of kappa receptor to that of mu receptor
Chain of Opioid receptors; mu & kappa (Homo sapiens) (P35372 whole entry, looked up): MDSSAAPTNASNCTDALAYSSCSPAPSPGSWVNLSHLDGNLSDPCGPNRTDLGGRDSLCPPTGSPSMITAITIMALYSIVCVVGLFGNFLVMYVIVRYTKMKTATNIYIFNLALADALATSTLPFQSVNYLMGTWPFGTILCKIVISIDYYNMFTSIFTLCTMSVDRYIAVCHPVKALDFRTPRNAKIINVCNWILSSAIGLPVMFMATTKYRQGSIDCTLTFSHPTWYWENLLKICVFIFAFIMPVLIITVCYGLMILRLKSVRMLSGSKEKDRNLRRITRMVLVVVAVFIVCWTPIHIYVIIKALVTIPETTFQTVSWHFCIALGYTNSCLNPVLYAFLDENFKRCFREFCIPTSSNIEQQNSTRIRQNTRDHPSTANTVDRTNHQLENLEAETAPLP
Chain of Opioid receptors; mu & kappa (Homo sapiens) (P41145 whole entry, looked up): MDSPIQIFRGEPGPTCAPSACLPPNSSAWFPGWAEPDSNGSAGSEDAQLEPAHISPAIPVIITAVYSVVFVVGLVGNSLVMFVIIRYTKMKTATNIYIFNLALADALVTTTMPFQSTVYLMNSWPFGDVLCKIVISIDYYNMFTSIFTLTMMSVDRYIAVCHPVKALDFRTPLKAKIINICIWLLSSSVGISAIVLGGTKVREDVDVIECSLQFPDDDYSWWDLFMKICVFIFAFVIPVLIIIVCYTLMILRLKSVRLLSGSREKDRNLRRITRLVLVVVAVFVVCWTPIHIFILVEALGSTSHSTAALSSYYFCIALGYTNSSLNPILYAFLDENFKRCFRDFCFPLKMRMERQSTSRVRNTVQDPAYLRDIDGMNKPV
In short: (§3)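 Selectivity is the ratio of Ke values from mouse vas deferens antagonism, with Ke = [antagonist]/(DR − 1). DADLE gave the δ value, ethylketocyclazocine the κ value and normorphine the μ value. Antagonist concentrations gave a dose ratio of 3–10.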

[5] = target: T1, Opioid receptors; mu & delta (Homo sapiens) (UniProt P41143+P35372); test: Selectivity ratio was determined using the Ke value of Opioid receptor delta 1 to that of Opioid receptor mu 1; in short: as §3
T1 sequence (P35372 whole entry, looked up): as the sequence (P35372 whole entry, looked up) above
T1 sequence (P41143 whole entry, looked up): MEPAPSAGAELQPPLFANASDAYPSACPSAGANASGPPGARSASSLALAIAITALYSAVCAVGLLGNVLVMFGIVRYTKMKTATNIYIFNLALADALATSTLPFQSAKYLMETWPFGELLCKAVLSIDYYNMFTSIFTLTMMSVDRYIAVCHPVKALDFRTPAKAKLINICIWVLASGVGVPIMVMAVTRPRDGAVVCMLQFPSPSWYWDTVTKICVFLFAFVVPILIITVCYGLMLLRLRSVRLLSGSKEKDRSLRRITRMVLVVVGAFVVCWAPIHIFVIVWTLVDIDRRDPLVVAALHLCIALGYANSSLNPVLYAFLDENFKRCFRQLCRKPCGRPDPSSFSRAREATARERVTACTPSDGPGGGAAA

[6] = target: Mu-type opioid receptor (Mus musculus) (UniProt P42866); test: Antagonistic activity (Ke) against nor-morphine and Opioid receptor mu 1 of mouse vas deferens assay; type: functional, tissue-based
In short: (§4)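 Mouse vas deferens antagonism was measured against normorphine (μ), ethylketocyclazocine (κ) or DADLE (δ in this tissue). Ke = [antagonist]/(DR − 1), where DR is the ratio of equiactive agonist concentrations with and without antagonist. Antagonist concentrations were chosen to give a dose ratio between 3 and 10 against the relevant agonist.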

[7] = target: Kappa-type opioid receptor (Mus musculus) (UniProt P33534); test: Antagonistic activity (Ke) at Opioid receptor kappa 1 was determined against ethylketocyclazocine in the mouse vas deferens (MVD); type: functional, tissue-based; in short: as §4
Chain of Kappa-type opioid receptor (Mus musculus) (P33534 whole entry): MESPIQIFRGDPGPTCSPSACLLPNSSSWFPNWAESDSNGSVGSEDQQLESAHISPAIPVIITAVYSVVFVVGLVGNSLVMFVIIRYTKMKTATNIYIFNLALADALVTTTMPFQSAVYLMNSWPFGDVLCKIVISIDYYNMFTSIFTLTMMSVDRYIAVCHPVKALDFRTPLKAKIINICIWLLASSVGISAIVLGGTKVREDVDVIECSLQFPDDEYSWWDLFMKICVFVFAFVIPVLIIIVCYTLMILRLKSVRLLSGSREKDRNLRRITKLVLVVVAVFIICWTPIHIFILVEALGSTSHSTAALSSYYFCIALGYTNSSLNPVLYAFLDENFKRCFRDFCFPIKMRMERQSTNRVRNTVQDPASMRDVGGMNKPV

[8] = target: Mu-type opioid receptor (Homo sapiens) (UniProt P35372); test: Agonist potency against mu opioid receptor expressed as the ratio of the ED40 concentrations of the ethylketocyclazocin and compound in guinea pig ileum; type: functional, tissue-based; in short: as §2
Chain of Mu-type opioid receptor (Homo sapiens) (P35372 whole entry): as the sequence (P35372 whole entry, looked up) above

[9] = target: Mu-type opioid receptor (Homo sapiens) (UniProt P35372); test: Agonist potency against mu opioid receptor expressed as the ratio of the ED40 concentrations of the DADLE and compound in guinea pig ileum; NA= No agonist activity detected; type: functional, tissue-based; in short: as §2
[10] = target: Delta-type opioid receptor (Mus musculus) (UniProt P32300); test: Antagonistic activity (Ke) at Opioid receptor delta 1 was determined against DADLE in the mouse vas deferens (MVD); type: functional, tissue-based; in short: as §4
Chain of Delta-type opioid receptor (Mus musculus) (P32300 whole entry): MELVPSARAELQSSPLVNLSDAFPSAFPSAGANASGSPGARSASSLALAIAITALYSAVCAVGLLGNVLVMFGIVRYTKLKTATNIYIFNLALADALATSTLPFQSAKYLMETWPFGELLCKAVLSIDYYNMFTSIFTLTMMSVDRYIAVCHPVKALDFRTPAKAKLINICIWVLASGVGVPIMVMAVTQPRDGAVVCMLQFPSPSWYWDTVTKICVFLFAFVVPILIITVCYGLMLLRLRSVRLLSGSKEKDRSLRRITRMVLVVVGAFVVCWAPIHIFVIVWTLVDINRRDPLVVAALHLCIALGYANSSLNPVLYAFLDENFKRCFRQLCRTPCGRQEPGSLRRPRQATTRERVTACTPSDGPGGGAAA

[11] = target: Mu-type opioid receptor (Homo sapiens) (UniProt P35372); test: Agonist potency against mu opioid receptor expressed as the ratio of the ED40 concentrations of the normorphine and compound in guinea pig ileum; NA= No agonist activity detected; type: functional, tissue-based; in short: as §2
[12] = target: Mu-type opioid receptor (Homo sapiens) (UniProt P35372); test: Agonist potency against mu opioid receptor expressed as the ratio of the ED40 concentrations of the DADLE and compound in guinea pig ileum; type: functional, tissue-based; in short: as §2
[13] = target: Delta-type opioid receptor (Mus musculus) (UniProt P32300); test: Antagonistic activity (Ke) at Opioid receptor delta 1 was determined against DADLE in the mouse vas deferens (MVD) method.; type: functional, tissue-based; in short: as §4
[14] = target: Mu-type opioid receptor (Cavia porcellus) (UniProt P97266); test: Agonist potency against Opioid receptor mu 1 expressed as the ratio of the ED40 concentrations of the DADLE and compound in guinea pig ileum […]; type: functional, tissue-based; in short: as §2
[15] = target: Mu-type opioid receptor (Mus musculus) (UniProt P42866); test: Agonist potency against Opioid receptor mu 1 expressed as the ratio of the ED40 concentrations of the normorphine and compound in guinea pig ileum; type: functional, tissue-based; in short: as §2
[16] = target: T1, Opioid receptors; mu & delta (Homo sapiens); test: Selectivity ratio was determined using the Ke value of Opioid receptor delta 1 to that of mu receptor; in short: as §3
[17] = target: Mu-type opioid receptor (Homo sapiens) (UniProt P35372); test: Agonist potency against mu opioid receptor expressed as the ratio of the ED40 concentrations of the ethylketocyclazocin and compound in guinea pig ileum TS= Too shallow to estimate ED40; type: functional, tissue-based; in short: as §2
[18] = target: Mu-type opioid receptor (Cavia porcellus) (UniProt P97266); test: Agonist potency against Opioid receptor mu 1 expressed as the ratio of the ED40 concentrations of the ethylketocyclazocin and compound in guinea pig ileum TS= Too shallow to estimate ED40; type: functional, tissue-based; in short: as §2
[19] = target: Mu-type opioid receptor (Homo sapiens) (UniProt P35372); test: Agonist potency against mu opioid receptor expressed as the ratio of the ED40 concentrations of the normorphine and compound in guinea pig ileum; TS= Too shallow to estimate ED40; type: functional, tissue-based; in short: as §2

Structure (SMILES) | Selectivity ratio [4] | Selectivity ratio [5] | Ke [6] | Ke [7] | Ratio [8] | Ratio [9] | Ke [10] | Ratio [11] | Ke [13] | further results
CO[C@@]12CCC(=O)C[C@@]13CCN(CC1CC1)[C@@H]2Cc1cccc(O)c13 |  |  |  |  |  |  |  |  |  | Ratio [1]: 0.001; Ratio [2]: inactive; Ratio [3]: 0.0007
C=CCN1CC[C@]23CC(=O)CC[C@@]2(OCC)[C@H]1Cc1cccc(OC)c13 | 32 | 46 | 81 nM | 2560 nM | 0.0004 | inactive | 3740 nM | inactive |  | 
C=CCN1CC[C@]23CC(=O)CC[C@@]2(OCC)[C@H]1Cc1ccc(OC)c(OC)c13 | 34 | 3.6 | 184 nM | 6190 nM | 0.001 |  | 665 nM |  |  | Ratio [12]: 1
CO[C@@]12CCC(=O)C[C@@]13CCN(CC1CC1)[C@@H]2Cc1cccc(OC(C)C)c13 | 22 | 105 | 108 nM | 2410 nM |  | inactive | 11300 nM |  |  | 
CCO[C@@]12CCC(=O)C[C@@]13CCN(CC1CC1)[C@@H]2Cc1cccc(OC)c13 | 52 | 98 | 21.7 nM | 1130 nM | 0.0014 | inactive | 2130 nM | inactive |  | 
C=CCN1CC[C@]23CC(=O)CC[C@@]2(OC)[C@H]1Cc1cccc(OC)c13 |  |  | 230 nM | 6040 nM |  |  |  |  | 6.45 µM | 
COc1cccc2c1[C@]13CCN(CC4CC4)[C@H](C2)[C@]1(OC)CCC(=O)C3 | 28 | 110 |  |  |  |  |  |  |  | 
CO[C@@]12CCC(=O)C[C@@]13CCN(CC1CC1)[C@@H]2Cc1ccccc13 |  |  |  |  |  |  |  |  |  | Ratio [14]: 0.004; Ratio [3]: 0.0008; Ratio [15]: 0.0004
CO[C@@]12CCC(=O)[C@@H]3Oc4cccc5c4C31CCN(CC1CC1)[C@@H]2C5 |  |  | 168 nM | 648 nM |  |  |  |  | 4.03 µM | Selectivity ratio [16]: 24
COc1ccc2c(c1OC)[C@]13CCN(CC4CC4)[C@H](C2)[C@]1(OC)CCC(=O)C3 |  |  | 120 nM | 2100 nM |  | inactive |  | inactive | 0.744 µM | Ratio [17]: inactive
C=CCN1CC[C@]23CC(=O)CC[C@@]2(OC)[C@H]1Cc1ccc(OC)c(OC)c13 |  |  | 118 nM | 3900 nM |  | inactive | 179 nM | inactive |  | Ratio [18]: inactive
CCO[C@@]12CCC(=O)C[C@@]13CCN(CC1CC1)[C@@H]2Cc1ccc(OC)c(OC)c13 | 115 | 33 | 46 nM | 5300 nM | 0.0015 | inactive | 1540 nM |  |  | Ratio [19]: inactive
CCCCOc1cccc2c1[C@]13CCN(CC4CC4)[C@H](C2)[C@]1(OC)CCC(=O)C3 |  |  | 21 nM | 811 nM |  |  |  |  | 2.05 µM | 
